High-throughput results from PubChem.
This is a sample that favours compounds with a hit; in the whole collection about 1.6% have one here.
DNA FID counter = fluorescent intercalator displacement, NS3 helicase counter-screen; inhibition, % at 7.9 µM; 290,000 tested, 0.17% active; AID 1845; DNA fluorescent intercalator displacement, fluorescence; in the data active means inhibition above about 37%;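 further: higher means more ethidium bromide displaced from hairpin DNA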
IMP-1 inhibitor = blocks Pseudomonas aeruginosa IMP-1 metallo-beta-lactamase; purified IMP-1, nitrocefin hydrolysis, epi-absorbance fluorescence; inhibition, % at 5.6 µM; 290,000 tested, 0.45% active; AID 1556;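 active means inhibition above the mean plus 3 SD of all compounds in the same screening run, cut at about 4.5% in these data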
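Assay system: purified IMP-1; Quantity: IMP-1 0.2 nM before substrate addition; Medium: HEPES buffer pH 7.1 with ZnSO4 and Brij 35; Incubation: 15 min enzyme–compound preincubation, then 25 min nitrocefin reaction, 25 °C; Signal: fluorescence quenching readout, ex 480/em 530 nm; Controls: DMSO with and without IMP-1; Repeats: singlicate testing.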
VIM-2 inhibitor = blocks Pseudomonas aeruginosa VIM-2 metallo-beta-lactamase; purified VIM-2, nitrocefin hydrolysis, epi-absorbance fluorescence; inhibition, % at 5.6 µM; 290,000 tested, 0.89% active;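 active means inhibition above the mean of all tested compounds plus 3 SD, cutoff set per screening run, cut at about 7.5% in these data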;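 further: red hydrolysis product quenches plate fluorescence so inhibitors raise well fluorescence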
core dimer inh = blocks dimerization of HCV core protein; TR-FRET GST/Flag-core106 dimerization, 1536-well; inhibition, % at 5 µM; 300,000 tested, 0.33% active;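 active means inhibition above the mean of all tested compounds plus 3 SD, set per screening campaign, cut at about 45% in these data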
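Assay system – GST-tagged and Flag-tagged HCV core protein residues 1-106 · Quantity – core106 proteins, GST 13.5 nM and Flag 17 nM · Benchmarks – unlabelled core106 and no-GST-core106 wells · Read-out basis – percent inhibition of core106 dimerization signal · Detection – time-resolved FRET, ex 340 nm, em 617 and 671 nm · Schedule – 4 h at 22.5 °C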
Of the large screens only hits and unclear results are named; the others gave an inactive call.

O=C(CC(=O)Nc1ccc(Br)cc1)Nc1ccc(Br)cc1	none
Cc1ccc(C)c(OCCC(=O)OCC(=O)NCCNC(=O)COC(=O)CCOc2cc(C)ccc2C)c1	none (no result: DNA FID counter, IMP-1 inhibitor, VIM-2 inhibitor)
O=[N+]([O-])c1ccccc1/C=C/C=N/n1c(-c2ccc(Cl)cc2)n[nH]c1=S	core dimer inh 83
Cc1c(OCC(=O)N[C@@H](Cc2ccccc2)C(=O)O)ccc2c3c(c(=O)oc12)CCC3	VIM-2 inhibitor 12
COc1ccccc1-c1cc(C(=O)Nc2sc3c(c2C#N)CCC(C)C3)c2ccccc2n1 (configuration not stated)	core dimer inh 46.9
COC(=O)c1cc(=O)n(Cc2ccco2)c(=Nc2ccc(F)cc2)s1	none
COc1cccc(NC(C)C(=O)Nc2cc([N+](=O)[O-])ccc2Cl)c1 (configuration not stated)	none
CN1CCN(C2=C(NS(=O)(=O)c3ccccc3)C(=O)c3ccccc3C2=O)CC1	none
O=C(CSc1ncccn1)n1c2c(c3ccccc31)CCCC2	none
COc1ccc(CCNC(=O)c2cc(-c3ccco3)nc3ccccc23)cc1	core dimer inh 65
CCOC(=O)C1(CCc2ccccc2)CCN(Cc2ccc(C(=O)OC)cc2)CC1	none
CC(=O)c1ccc(Nc2cc(C)nc3c(C)cc(C)cc23)cc1	VIM-2 inhibitor 8.0
COC(=O)c1ccc(Nc2cc(C)nc3ccccc23)cc1	none
COc1ccc(NC(=O)c2c3c(nc4ccccc24)CCC3)cc1S(=O)(=O)N1CCOCC1	core dimer inh 78
Cc1ccc(C)c(NC(=O)CSc2nnc(CNC(=O)c3ccco3)n2C)c1	none
CSc1nc2nc(-c3cccs3)cc(C(F)(F)F)c2c(=O)[nH]1	none
Cc1[nH]c2ccccc2c1/C=N/NC(=O)CNC(=O)c1ccccc1	none
Cc1c(CC(=O)O)c(=O)oc2c(C)c(OCc3ccccc3Br)ccc12	IMP-1 inhibitor 6.9
Cc1ccc2nc(-c3cccc(S(=O)(=O)N4CC(C)OC(C)C4)c3)cn2c1 (configuration not stated)	none
COC(=O)C1Sc2[nH]c(=O)sc2C2c3ccccc3OC(=O)C12 (configuration not stated)	none
C#CCOCCOCCOCCNc1nc(N2CCN(C(=O)[C@H]([C@@H](C)CC)n3cc([C@@H](N)CC(C)C)nn3)CC2)nc(N2CCN(C(=O)[C@H](CCCCN)n3cc([C@@H](N)CC(C)C)nn3)CC2)n1	DNA FID counter 38
COc1ccc(/C=N/N(C)C2=NS(=O)(=O)c3ccccc32)cc1	none
COC(=O)c1ccccc1NC1=C/C(=N\S(=O)(=O)c2cccs2)c2ccccc2C1=O	IMP-1 inhibitor 5.0
CCOc1cc(/C=N/NC(=O)CN(CCc2ccccc2)S(=O)(=O)c2ccc(NC(C)=O)cc2)ccc1O	none
Cn1c2ccccc2c2nnc(SCC(=O)Nc3cccc(C(=O)O)c3)nc21	none
Cc1cc(OC(=O)c2ccco2)c2c(C)cc(=O)oc2c1	none
CCN(CC)C(=O)c1sc2c(c1C)c(=O)n(-c1ccc(C)c(C)c1)c(=O)n2CC(=O)NCC1CCCO1 (configuration not stated)	none
CCC(C(=O)OC)n1cnc2c(nnn2-c2cccc(OC)c2)c1=O (configuration not stated)	none
Cc1cc(-c2nnco2)c(C)n1-c1ccc(F)cc1	none
Cc1nc(N(C)C)c2sc(=S)n(C)c2n1	VIM-2 inhibitor 7.9
C=CCn1c(SCC(=O)NCC2CCCO2)nc2scc(-c3ccccc3)c2c1=O (configuration not stated)	none
Cc1nc(NC2=NCN(C3CCCCC3C)CN2)nc2ccccc12 (configuration not stated)	none (no result: core dimer inh)
CC(=O)Nc1cccc(NC(=O)c2cc(-c3cccnc3)nc3ccc(Br)cc23)c1	IMP-1 inhibitor 5.2
O=C1c2cccc3cccc(c23)C(=O)N1c1ccc2ncccc2c1	IMP-1 inhibitor 9.3
COC(=O)c1ccc2nc(C)cc(Nc3ccc(N(C)C)cc3)c2c1	VIM-2 inhibitor 8.3
CCn1c(=O)c2cc(C(=O)NCCOC)sc2c2ccccc21	VIM-2 inhibitor 8.3
CC(C)c1ccc(NC(=O)Nc2cc3sccc3n2C)cc1	core dimer inh 47
CC(=O)c1cc(CN2CCC(n3nccc3NC(=O)c3ccccc3C)CC2)cs1	none
CCn1c(=O)c2cc(C(=O)Nc3ccc(OC)cc3OC)sc2c2ccccc21	none
Cc1nc2nc(SCC(=O)NCCCN3CCCCC3)nn2c(C)c1Cc1ccccc1	none
CC(Sc1nnc(C2CCCCC2)n1N)C(=O)NCc1ccc2c(c1)OCO2 (configuration not stated)	none
CCOC(=O)C1=NOC(Cn2cc(C#N)c(=O)n(C)c2=O)C1 (configuration not stated)	none
Cc1cc(SCc2ccc(Cl)cc2)nc(=O)[nH]1	none
Cc1ncc(CO)c(/C=N/NC(=O)c2cc(O)c(O)c(O)c2)c1O	IMP-1 inhibitor 24 (no result: core dimer inh)
O=C(Cc1ccc(S(=O)(=O)N2CCOCC2)s1)Nc1ccc2c(c1)CCC2	none
CN(C)CCCNC(=O)/C(=C\c1ccc(-c2ccc(Br)cc2)o1)NC(=O)c1ccccc1	none
CCN(CC)CCCNCC(=O)Nc1ccc(OC)c(Cl)c1	none
CCc1cc(=O)oc2cc(C)cc(OC(=O)c3ccco3)c12	VIM-2 inhibitor 11
COc1ccc(-c2cc(C(=O)O)c(C)o2)cc1OC	none
CCOC(=O)C1=C(C)OC(N)=C(C#N)C1c1ccc(OC)c(CSc2ccccn2)c1 (configuration not stated)	none
CN(C)c1cc(NC(=O)CNC(C)(C)C)c2ccccc2n1	DNA FID counter 53
CC(C)OC(=O)c1ccc(N2CCN(c3ccc(F)cc3)CC2)nc1	none
FCCCOc1ccc(-c2ccnc(-c3ccccc3)n2)cc1	IMP-1 inhibitor 5.1
CCOC(=O)C1=C(C)N=c2s/c(=C/c3cccc([N+](=O)[O-])c3O)c(=O)n2C1c1ccccc1 (configuration not stated)	VIM-2 inhibitor 8.1
Cc1ccc(Nc2cc(C)nc(-c3ccccc3O)n2)cc1	none
CCSc1nc2sc3c(c2c(=O)[nH]1)CC(C)(CC)OC3 (configuration not stated)	none
C=CCn1cc(/C=N/NC(=O)COc2cccc3cccnc23)c2ccccc21	VIM-2 inhibitor 9.3
O=C(Nc1ccccn1)NC1CCCCC1	IMP-1 inhibitor 4.7
O=C(O)c1cccc(Nc2cc(Cl)c3nonc3c2[N+](=O)[O-])c1	none
CCOc1ccc(OCCCCN(C)C)cc1	IMP-1 inhibitor 35
Cc1ccc(Cn2c(SCC(=O)N(C)C3CCS(=O)(=O)C3)nc3ccccc3c2=O)cc1 (configuration not stated)	none (no result: DNA FID counter, IMP-1 inhibitor, VIM-2 inhibitor)
CC(c1ccccc1)N1C(=O)c2ccc(C(=O)Nc3ccccc3C(=O)O)cc2C1=O (configuration not stated)	DNA FID counter 43
C#CCSc1nsc(SCC#C)c1C#N	core dimer inh 63
CCCCNC(=O)c1oc2ccc(S(=O)(=O)N3CCCC3)cc2c1C	IMP-1 inhibitor 5.9
CCC1(C)Cc2c(sc3nc(SC)[nH]c(=S)c23)CO1 (configuration not stated)	VIM-2 inhibitor 8.1
COc1ccc(/C=C2\SC(=S)N(CCCC(=O)N3CCOCC3)C2=O)cc1OC	none
